This note sets out measurements from ChEMBL document CHEMBL1811853, “Design and evaluation of 3-aminopyrazolopyridinone kinase inhibitors inspired by the natural product indirubin” (Bioorg Med Chem, 2011).

Assay [1] concerns the target MAP kinase-activated protein kinase 2 (Homo sapiens, UniProt P49137). In words: Inhibition of MAPKAPK2 at 30 uM by microfluidic mobility shift assay. In a few lines:
(§1)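 Single-concentration screen, singlicate, 30 uM final (diluted from 1 mM DMSO solutions), fluorescently tagged peptide substrate appropriate to each kinase, ATP at apparent Km for each protein. Phosphorylated and unphosphorylated peptides separated electrophoretically; conversion is the phosphorylated peak area over the sum of both peaks. No-inhibitor and no-ATP controls; H89 reference on each plate.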

The target of assay [2] is Mitogen-activated protein kinase 1 (Homo sapiens) (UniProt P28482). In words: Inhibition of ERK2 at 30 uM by microfluidic mobility shift assay. In a few lines: as §1
Sequence of Mitogen-activated protein kinase 1 (Homo sapiens) (P28482 whole entry): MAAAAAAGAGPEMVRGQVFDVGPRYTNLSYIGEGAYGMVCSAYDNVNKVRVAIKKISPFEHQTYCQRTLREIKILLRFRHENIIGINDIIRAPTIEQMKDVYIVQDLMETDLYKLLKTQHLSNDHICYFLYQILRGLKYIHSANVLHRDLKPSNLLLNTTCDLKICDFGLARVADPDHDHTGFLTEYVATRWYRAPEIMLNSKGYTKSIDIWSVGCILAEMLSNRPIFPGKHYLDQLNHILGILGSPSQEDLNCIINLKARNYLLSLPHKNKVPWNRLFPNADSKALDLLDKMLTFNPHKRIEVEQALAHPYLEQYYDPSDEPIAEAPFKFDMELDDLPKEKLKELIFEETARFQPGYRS
For assay [3], the target named is Tyrosine-protein kinase Lyn (Homo sapiens, UniProt P07948). In words: Inhibition of LYN at 30 uM by microfluidic mobility shift assay. The method in brief: as §1
Sequence of Tyrosine-protein kinase Lyn (P07948 2-512 limits assumed): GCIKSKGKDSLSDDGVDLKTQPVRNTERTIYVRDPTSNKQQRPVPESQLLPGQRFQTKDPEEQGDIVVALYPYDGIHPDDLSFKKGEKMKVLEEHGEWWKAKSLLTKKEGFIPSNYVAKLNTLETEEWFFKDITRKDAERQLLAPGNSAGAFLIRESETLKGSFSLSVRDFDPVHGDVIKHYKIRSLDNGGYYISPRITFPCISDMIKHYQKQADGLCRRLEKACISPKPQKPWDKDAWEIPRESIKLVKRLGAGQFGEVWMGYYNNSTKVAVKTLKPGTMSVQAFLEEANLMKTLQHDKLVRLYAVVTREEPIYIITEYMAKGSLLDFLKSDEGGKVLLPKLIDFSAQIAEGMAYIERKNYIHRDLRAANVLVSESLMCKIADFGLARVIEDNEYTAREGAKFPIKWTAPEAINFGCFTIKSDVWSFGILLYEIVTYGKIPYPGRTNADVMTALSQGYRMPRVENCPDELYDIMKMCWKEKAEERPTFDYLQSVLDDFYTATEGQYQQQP
The target in assay [4] is Tyrosine-protein kinase Fyn (Homo sapiens, UniProt P06241). In words: Inhibition of FYN at 30 uM by microfluidic mobility shift assay. In a few lines:
as §1

For assay [5], the target named is T1, MAP kinase-activated protein kinase 5 (Homo sapiens) (UniProt Q8IW41).
T1 sequence (whole entry): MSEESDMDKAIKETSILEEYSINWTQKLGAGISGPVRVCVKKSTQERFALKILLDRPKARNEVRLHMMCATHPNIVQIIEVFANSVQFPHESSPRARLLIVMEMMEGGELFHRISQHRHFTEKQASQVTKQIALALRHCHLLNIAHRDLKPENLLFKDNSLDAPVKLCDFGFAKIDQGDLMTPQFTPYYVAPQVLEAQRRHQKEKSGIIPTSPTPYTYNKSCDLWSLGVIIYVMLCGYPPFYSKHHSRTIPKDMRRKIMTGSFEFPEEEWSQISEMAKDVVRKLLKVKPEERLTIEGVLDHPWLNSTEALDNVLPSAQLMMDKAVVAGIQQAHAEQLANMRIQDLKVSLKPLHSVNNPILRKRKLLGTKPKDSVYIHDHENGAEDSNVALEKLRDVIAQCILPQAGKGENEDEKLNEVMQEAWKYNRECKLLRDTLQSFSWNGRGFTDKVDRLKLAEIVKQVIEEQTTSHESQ
The assay is described as follows: Inhibition of PRAK1 at 30 uM by microfluidic mobility shift assay. In a few lines: as §1

Assay [6] deals with T2, Protein kinase C zeta type (Homo sapiens) (UniProt Q05513).
T2 sequence (whole entry): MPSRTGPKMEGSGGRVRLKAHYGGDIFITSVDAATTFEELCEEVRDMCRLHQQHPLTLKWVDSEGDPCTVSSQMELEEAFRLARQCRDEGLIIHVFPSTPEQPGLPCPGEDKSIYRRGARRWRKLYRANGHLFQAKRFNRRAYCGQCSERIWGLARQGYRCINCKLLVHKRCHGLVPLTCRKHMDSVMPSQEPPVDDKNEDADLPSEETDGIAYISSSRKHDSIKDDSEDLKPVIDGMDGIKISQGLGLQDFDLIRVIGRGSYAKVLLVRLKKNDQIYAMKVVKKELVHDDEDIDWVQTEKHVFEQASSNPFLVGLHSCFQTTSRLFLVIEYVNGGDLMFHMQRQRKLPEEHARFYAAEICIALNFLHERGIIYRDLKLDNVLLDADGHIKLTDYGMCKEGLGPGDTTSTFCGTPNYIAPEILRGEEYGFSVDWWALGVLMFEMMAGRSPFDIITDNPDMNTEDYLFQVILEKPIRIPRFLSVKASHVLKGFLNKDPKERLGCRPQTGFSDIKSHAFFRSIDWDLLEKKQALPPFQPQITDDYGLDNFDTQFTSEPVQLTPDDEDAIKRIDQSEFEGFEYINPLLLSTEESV
The assay is described as follows: Inhibition of PKCz at 30 uM by microfluidic mobility shift assay. In a few lines: as §1

Assay [7] addresses T3, Aurora kinase A (Homo sapiens) (UniProt O14965).
T3 sequence (whole entry): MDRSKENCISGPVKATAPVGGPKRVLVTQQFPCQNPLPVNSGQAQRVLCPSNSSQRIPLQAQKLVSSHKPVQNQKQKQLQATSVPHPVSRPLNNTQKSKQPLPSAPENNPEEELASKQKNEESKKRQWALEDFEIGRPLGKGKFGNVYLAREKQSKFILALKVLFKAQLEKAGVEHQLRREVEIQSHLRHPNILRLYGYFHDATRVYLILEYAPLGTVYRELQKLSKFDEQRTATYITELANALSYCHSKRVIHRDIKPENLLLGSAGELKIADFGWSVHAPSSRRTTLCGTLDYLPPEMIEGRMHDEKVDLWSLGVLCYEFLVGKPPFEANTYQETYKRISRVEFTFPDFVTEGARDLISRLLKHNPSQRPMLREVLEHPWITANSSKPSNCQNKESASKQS
The assay is described as follows: Inhibition of AurA at 30 uM by microfluidic mobility shift assay. The method in brief:
as §1

The target of assay [8] is Tyrosine-protein kinase Lck (Homo sapiens, UniProt P06239). The assay is described as follows: Inhibition of LCK at 30 uM by microfluidic mobility shift assay. In a few lines:
as §1

Assay [9] addresses Mitogen-activated protein kinase 3 (Homo sapiens) (UniProt P27361). The assay is described as follows: Inhibition of ERK1 at 30 uM by microfluidic mobility shift assay. In a few lines:
as §1

Assay [10] deals with RAC-alpha serine/threonine-protein kinase (Homo sapiens) (UniProt P31749). The assay is described as follows: Inhibition of AKT1 at 30 uM by microfluidic mobility shift assay. In a few lines:
as §1

For assay [11], the target named is Insulin receptor (Homo sapiens) (UniProt P06213). In words: Inhibition of INSR at 30 uM by microfluidic mobility shift assay. In a few lines:
as §1

In assay [12] the target is Glycogen synthase kinase-3 beta (Homo sapiens) (UniProt P49841). In words: Inhibition of GSK3B at 30 uM by microfluidic mobility shift assay. In a few lines: as §1
Sequence of Glycogen synthase kinase-3 beta (Homo sapiens) (P49841 whole entry, looked up): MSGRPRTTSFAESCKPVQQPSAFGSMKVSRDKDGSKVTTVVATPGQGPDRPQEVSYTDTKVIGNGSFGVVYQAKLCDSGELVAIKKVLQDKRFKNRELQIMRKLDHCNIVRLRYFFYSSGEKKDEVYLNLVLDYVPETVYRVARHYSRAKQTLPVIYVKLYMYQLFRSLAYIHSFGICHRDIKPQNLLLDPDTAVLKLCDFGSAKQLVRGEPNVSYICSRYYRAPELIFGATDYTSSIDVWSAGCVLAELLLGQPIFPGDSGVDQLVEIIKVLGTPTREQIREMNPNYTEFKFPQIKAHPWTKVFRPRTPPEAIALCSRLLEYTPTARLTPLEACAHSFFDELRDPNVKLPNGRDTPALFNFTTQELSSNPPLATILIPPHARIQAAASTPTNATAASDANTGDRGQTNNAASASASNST
The target in assay [13] is Serine/threonine-protein kinase Chk2 (Homo sapiens, UniProt O96017). In words: Inhibition of CHK2 at 30 uM by microfluidic mobility shift assay. In a few lines:
as §1

For assay [14], the target named is T4, Serine/threonine-protein kinase Chk1 (Homo sapiens) (UniProt O14757).
T4 sequence (whole entry): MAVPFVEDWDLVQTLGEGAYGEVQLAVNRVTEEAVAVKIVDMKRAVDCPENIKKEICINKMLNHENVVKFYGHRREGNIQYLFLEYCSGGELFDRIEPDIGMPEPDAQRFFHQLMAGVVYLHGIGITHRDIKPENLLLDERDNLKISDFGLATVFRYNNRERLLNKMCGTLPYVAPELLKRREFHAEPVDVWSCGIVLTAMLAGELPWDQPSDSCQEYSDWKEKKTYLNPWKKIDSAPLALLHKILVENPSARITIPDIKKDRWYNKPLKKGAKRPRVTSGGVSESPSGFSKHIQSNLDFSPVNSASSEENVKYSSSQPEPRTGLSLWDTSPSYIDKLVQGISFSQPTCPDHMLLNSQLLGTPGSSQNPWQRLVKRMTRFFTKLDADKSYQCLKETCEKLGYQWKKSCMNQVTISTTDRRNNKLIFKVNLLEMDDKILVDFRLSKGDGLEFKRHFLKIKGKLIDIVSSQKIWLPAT
In words: Inhibition of CHK1 at 30 uM by microfluidic mobility shift assay. In a few lines:
as §1

Assay [15] has as its target RAC-beta serine/threonine-protein kinase (Homo sapiens) (UniProt P31751). The assay is described as follows: Inhibition of AKT2 at 30 uM by microfluidic mobility shift assay. The method in brief: as §1
The target of assay [16] is Ribosomal protein S6 kinase alpha-1 (Homo sapiens) (UniProt Q15418). In words: Inhibition of RSK1 at 30 uM by microfluidic mobility shift assay. The method in brief: as §1
Sequence of Ribosomal protein S6 kinase alpha-1 (Homo sapiens) (Q15418 whole entry): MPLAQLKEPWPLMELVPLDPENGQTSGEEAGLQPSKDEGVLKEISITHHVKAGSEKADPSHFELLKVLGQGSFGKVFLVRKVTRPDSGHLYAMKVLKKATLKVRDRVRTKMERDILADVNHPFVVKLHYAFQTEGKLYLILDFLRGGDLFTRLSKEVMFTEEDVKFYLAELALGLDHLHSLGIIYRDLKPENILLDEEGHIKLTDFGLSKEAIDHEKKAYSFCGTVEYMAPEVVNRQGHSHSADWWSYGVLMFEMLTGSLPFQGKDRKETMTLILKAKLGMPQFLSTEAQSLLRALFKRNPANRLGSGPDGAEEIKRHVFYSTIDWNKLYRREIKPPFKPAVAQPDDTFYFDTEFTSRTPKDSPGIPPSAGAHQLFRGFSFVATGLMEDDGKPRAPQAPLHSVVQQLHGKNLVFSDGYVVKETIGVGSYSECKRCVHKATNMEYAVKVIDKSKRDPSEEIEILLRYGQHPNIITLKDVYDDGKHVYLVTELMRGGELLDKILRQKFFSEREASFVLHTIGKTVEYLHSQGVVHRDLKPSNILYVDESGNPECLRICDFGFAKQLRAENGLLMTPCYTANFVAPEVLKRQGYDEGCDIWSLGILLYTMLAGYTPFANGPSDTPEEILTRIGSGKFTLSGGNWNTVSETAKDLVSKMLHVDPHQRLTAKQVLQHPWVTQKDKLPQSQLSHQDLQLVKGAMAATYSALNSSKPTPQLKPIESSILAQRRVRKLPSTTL

Sequence of Tyrosine-protein kinase Lck (P06239 2-509 limits assumed): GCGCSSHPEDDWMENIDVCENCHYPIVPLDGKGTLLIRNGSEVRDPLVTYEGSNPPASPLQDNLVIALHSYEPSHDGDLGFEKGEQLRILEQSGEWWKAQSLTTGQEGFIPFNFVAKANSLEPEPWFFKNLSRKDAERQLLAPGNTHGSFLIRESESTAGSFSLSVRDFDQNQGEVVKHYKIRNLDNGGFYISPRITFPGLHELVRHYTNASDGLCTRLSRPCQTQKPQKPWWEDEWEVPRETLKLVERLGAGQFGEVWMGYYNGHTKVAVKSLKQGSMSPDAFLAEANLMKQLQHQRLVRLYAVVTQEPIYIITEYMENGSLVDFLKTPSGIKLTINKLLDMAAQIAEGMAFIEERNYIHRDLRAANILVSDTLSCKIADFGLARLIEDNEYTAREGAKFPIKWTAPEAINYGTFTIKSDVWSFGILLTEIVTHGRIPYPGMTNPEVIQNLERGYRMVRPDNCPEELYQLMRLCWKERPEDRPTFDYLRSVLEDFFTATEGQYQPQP
Sequence of RAC-beta serine/threonine-protein kinase (Homo sapiens) (P31751 whole entry): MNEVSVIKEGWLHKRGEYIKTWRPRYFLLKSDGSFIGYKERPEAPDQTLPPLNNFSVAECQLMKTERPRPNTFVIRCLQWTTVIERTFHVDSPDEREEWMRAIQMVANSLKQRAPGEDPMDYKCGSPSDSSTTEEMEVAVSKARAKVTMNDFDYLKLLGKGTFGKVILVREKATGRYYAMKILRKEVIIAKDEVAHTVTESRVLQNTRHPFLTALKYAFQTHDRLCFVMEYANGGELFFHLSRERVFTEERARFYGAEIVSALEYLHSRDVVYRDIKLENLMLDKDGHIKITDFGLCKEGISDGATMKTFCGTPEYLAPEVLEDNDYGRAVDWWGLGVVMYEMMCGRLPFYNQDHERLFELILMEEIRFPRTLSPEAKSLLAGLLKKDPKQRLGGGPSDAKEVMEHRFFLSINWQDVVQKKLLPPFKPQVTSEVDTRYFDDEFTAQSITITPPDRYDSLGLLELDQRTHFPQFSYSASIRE
Sequence of MAP kinase-activated protein kinase 2 (P49137 whole entry, looked up): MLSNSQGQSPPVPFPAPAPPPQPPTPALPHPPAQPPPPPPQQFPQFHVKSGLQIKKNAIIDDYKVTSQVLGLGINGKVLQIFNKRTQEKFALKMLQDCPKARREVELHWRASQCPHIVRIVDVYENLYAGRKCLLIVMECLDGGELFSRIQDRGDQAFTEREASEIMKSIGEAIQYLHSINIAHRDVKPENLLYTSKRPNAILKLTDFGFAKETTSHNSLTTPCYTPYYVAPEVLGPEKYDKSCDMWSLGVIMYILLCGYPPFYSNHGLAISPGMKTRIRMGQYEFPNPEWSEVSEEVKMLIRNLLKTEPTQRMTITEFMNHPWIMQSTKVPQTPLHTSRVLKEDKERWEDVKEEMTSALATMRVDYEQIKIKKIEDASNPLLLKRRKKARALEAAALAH
Sequence of Insulin receptor (Homo sapiens) (P06213 28-758 limits assumed): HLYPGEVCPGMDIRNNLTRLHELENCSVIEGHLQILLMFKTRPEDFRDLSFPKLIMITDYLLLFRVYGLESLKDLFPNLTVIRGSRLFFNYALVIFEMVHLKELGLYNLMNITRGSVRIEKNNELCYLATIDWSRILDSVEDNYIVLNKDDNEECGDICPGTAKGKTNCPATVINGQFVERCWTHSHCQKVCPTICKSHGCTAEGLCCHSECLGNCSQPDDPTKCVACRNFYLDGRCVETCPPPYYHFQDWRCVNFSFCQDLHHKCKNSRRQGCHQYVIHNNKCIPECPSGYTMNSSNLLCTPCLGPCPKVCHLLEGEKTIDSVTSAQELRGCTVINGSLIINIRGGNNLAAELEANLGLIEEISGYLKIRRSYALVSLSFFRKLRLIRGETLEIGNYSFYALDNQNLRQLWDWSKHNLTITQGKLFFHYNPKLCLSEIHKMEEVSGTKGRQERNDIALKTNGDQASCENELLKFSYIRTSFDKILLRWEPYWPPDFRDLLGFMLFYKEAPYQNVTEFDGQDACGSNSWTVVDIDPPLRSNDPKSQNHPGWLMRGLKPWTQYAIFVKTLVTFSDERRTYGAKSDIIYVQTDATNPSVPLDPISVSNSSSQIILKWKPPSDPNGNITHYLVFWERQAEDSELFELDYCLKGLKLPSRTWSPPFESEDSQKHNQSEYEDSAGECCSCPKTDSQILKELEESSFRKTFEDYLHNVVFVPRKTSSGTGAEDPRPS
Sequence of Insulin receptor (Homo sapiens) (P06213 763-1382 limits assumed): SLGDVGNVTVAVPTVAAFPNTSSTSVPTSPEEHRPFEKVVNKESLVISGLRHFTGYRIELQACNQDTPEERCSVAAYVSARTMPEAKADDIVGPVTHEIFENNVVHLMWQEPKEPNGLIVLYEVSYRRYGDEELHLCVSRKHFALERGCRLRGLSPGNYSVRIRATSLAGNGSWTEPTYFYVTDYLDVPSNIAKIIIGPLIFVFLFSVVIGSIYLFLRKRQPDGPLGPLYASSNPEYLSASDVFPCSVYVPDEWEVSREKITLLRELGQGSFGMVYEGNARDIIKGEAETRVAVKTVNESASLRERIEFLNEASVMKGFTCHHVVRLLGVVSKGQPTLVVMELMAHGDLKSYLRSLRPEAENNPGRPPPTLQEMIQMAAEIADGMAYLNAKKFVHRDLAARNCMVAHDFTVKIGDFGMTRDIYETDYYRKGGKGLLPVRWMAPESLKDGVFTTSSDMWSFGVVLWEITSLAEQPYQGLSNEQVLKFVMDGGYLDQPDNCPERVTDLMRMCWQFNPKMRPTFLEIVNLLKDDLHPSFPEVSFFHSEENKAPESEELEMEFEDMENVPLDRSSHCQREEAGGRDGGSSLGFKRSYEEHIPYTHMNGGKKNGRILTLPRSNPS

With `Nc1n[nH]c2cc(-c3ccccn3)[nH]c(=O)c12`, the inhibition (usually the drop in the measured response relative to a control, in per cent) in assay [1] worked out at 41%; in assay [2], 12%; in assay [3] it was 49%; in [4], 54%; in [5] it was 18%; in assay [6], 3%. In addition, the inhibition in assay [7] was 38%; in assay [8], 56%; in assay [9], 11%; in assay [10], 2%; in assay [11], 34%; in assay [12], 60%. The inhibition in assay [13] was 47%; in assay [14], 29%; in [15] it was 8%; in [16], 24%.

As for `CC(=O)Nc1nn(C)c2cc(-c3ccccc3)[nH]c(=O)c12`, the inhibition worked out at 9% in assay [1]; 2% in assay [2]; 13% in assay [3]; 21% in [4]; 3% in [5]; 28% in assay [6]. Also, the inhibition in assay [7] was 2%; in [8], 8%; in assay [9], 3%; in [10], -9%; in assay [11], 5%; in assay [12], 17%. The inhibition in assay [13] worked out at 4%; in [14], 4%; in assay [15], 40%; in assay [16] it was 4%.

`Cn1nc2c3c(nc(-c4ccccc4)cc31)NCC(=O)N2`: the inhibition worked out at 8% in assay [1]; 2% in assay [2]; 6% in assay [3]; 12% in [4]; 3% in assay [5]; 5% in assay [6]. In addition, the inhibition in [7] was 20%; in [8], 6%; in assay [9] it was 5%; in assay [10], 10%; in assay [11], 2%; in assay [12], 14%. In addition, the inhibition is 5% in assay [13], 6% in assay [14], 1% in assay [15] and 0% in assay [16].

For `COC(=O)CCc1c(C)[nH]c(=O)c2c(N)nn(C)c12`, the inhibition came to 11% in assay [1]; 5% in assay [2]; 6% in assay [3]; 7% in [4]; 2% in [5]; 14% in [6]. The inhibition in assay [7] worked out at 9%; in [8], 9%; in assay [9], 10%; in [10], 5%; in assay [11], 3%; in assay [12] it was 17%. The inhibition was -1% in [13], 2% in [14], 3% in assay [15] and -5% in [16].

Regarding `Cn1nc(N)c2c(=O)[nH]c(-c3ccccn3)cc21`, the inhibition in assay [1] was found to be 36%; in [2], 9%; in assay [3] it was 10%; in assay [4] it was 24%; in assay [5], 9%; in assay [6], 0%. The inhibition in assay [7] was 7%; in [8] it was 21%; in [9], 10%; in assay [10], 7%; in [11], 16%; in [12] it was 46%. Also, the inhibition in assay [13] amounted to 25%; in assay [14] it was 34%; in [15], 10%; in [16] it was 9%.

For the compound `Cc1nc(N)c2c(=O)[nH]c(C)cc2n1`, the inhibition in assay [1] came to 18%; in assay [2] it was 3%; in [3] it was 7%; in assay [4], 8%; in assay [5], 1%; in [6], 3%. For the same compound, the inhibition in assay [7] was 3%; in assay [8], 5%; in assay [9], 4%; in assay [10] it was -2%; in [11], 3%; in assay [12] it was 52%. For the same compound, the values for the inhibition in assay [13], in assay [14] and in [15] were 5%, 9% and 2%, respectively.

For the compound `Cc1cc2c(c(N)nn2C)c(=O)[nH]1`, the inhibition in assay [1] was 29%; in [2], 8%; in assay [4] it was -8%; in assay [5] it was 5%; in [6], 0%; in assay [7], 4%. Also, the inhibition in assay [8] was -1%; in assay [9], -2%; in [10], 11%; in assay [11] it was 3%; in assay [12], 1%; in assay [13] it was 3%. Further, the inhibition in assay [14] was -8%; in assay [15] it was 4%; in assay [16] it was 2%.

On to `Cc1cc2c(c(NC(=O)Nc3ccccc3)nn2C)c(=O)[nH]1`, for which the inhibition in assay [1] was found to be 0%; in assay [2], 7%; in assay [3], 16%; in assay [4], 7%; in [5], 4%; in assay [6] it was 19%. Further, the inhibition in assay [7] was 10%; in assay [8] it was 12%; in assay [9], 4%; in assay [10], 4%; in [11] it was -5%; in assay [12] it was 2%. The inhibition in assay [13] came to 2%; in assay [14], 5%; in assay [15], 11%.
